According to the RNAGym collection of RNA variant scans (doi:10.1126/science.aae0568):
Fewer inactive variants are shown than the library holds.

B1: tRNA (parent)
chain: GUUCCGUUGGCGUAAUGGUAACGCGUCUCCCUCCUAAGGAGAAGACUGCGGGUUCGAGUCCCGUACGGAACG

Variants of: B1
Assay: yeast fitness relative to wild type (ratio to wild type); higher = fitter; tRNA-Arg(CCU), competitive growth, 37 C, YPD
Outline: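 Variants of the tRNA-Arg(CCU) gene were chemically synthesised with a 3% per-site mutation rate across 69 sites and placed at the native genomic locus in Saccharomyces cerevisiae. Six parallel replicates of the pooled strains were competed in YPD at 37°C for 24 hours, and gene amplicons from the start and end populations were read by 100-nucleotide paired-end sequencing. Darwinian fitness relative to wild type was derived from changes in genotype frequencies. Genotypes required ≥ 100 starting reads, and estimates < 0.5 were set to 0.5.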

First: C31U G48C C66U
Second: U32A A70U
The yeast fitness of the first is lower: 0.741 for the first, 0.857 for the second.

First: C33A A43C G50A A57U C60G
Second: U32G C34U A57G
The yeast fitness of the first is lower: no more than 0.5 for the first, 0.561 for the second.

First: C31U G39C A40U
Second: U32A U54A
The yeast fitness of the first is higher: 0.838 for the first, no more than 0.5 for the second.

First: U32G A45G A69U
Second: U32G C33G A70G
The yeast fitness of the first is higher: 0.553 for the first, no more than 0.5 for the second.

Compared with C31U U32C C33U, C33A A36U C62U is lower in yeast fitness: 0.667 for the first, no more than 0.5 for the second.

C33G G41C A43C and U32A A43G C61U cannot be ordered by yeast fitness: no more than 0.5 for the first, no more than 0.5 for the second.

Compared with U32C A36G G63A, C33A G58C C62G U64G is lower in yeast fitness: 0.628 for the first, no more than 0.5 for the second.

Going from U32G C62A to U32G C62U, the yeast fitness rises from 0.512 to 0.625.

First: U32G C33G C66U A69U
Second: U32C G63C
The yeast fitness of the first is lower: no more than 0.5 for the first, 0.759 for the second.

Going from U32C A40U C55G to U32A A37C C66U, the yeast fitness falls from 0.703 to no more than 0.5.

First: C33A U35C C46U C49U G52C C61U C66U A69U
Second: C33A U35A C62U
The yeast fitness of the first is lower: 0.528 for the first, 0.617 for the second.

Compared with C33G A40U G56A, U32C A36U G38A G50A is higher in yeast fitness: no more than 0.5 for the first, 0.584 for the second.

First: U32G A69C
Second: C31U U47A G51U C62U
The yeast fitness of the first is higher: 0.848 for the first, no more than 0.5 for the second.

First: U32C G39C G50C
Second: C31U G68A
The yeast fitness of the first is lower: no more than 0.5 for the first, 0.883 for the second.

Compared with C31U G68C, C31U C60U is higher in yeast fitness: 0.68 for the first, 0.841 for the second.

Compared with U32C A43C A65U, C33A A40U C55U C62U is lower in yeast fitness: 0.503 for the first, no more than 0.5 for the second.

C33G A40C C62G and C31U U53A U59A cannot be ordered by yeast fitness: no more than 0.5 for the first, no more than 0.5 for the second.

U32A C34G C55G G68A A70C and C33A U54C C55G cannot be ordered by yeast fitness: no more than 0.5 for the first, no more than 0.5 for the second.

First: C31U G52C C60A
Second: C31U G38C G52C
The yeast fitness of the first is higher: 0.632 for the first, no more than 0.5 for the second.

Compared with U32C C46G U59C G63C G68C, C31U G63C is higher in yeast fitness: no more than 0.5 for the first, 0.766 for the second.

Going from U32C G39U to U32C G39A, the yeast fitness rises from 0.911 to 0.928.

C31U U47G G56C and U32G G56A G63C cannot be ordered by yeast fitness: no more than 0.5 for the first, no more than 0.5 for the second.

Compared with C33G A65G, U32C A40G C49G is lower in yeast fitness: 0.734 for the first, 0.514 for the second.

First: U32C A43G A65C
Second: U32G A57U
The yeast fitness of the first is higher: 0.913 for the first, 0.527 for the second.

U32C A43C G52A C55U C60A and C31U U47A G51U cannot be ordered by yeast fitness: no more than 0.5 for the first, no more than 0.5 for the second.

First: C31U G41A A69U
Second: U32C C33A
The yeast fitness of the first is higher: 0.808 for the first, 0.628 for the second.

Compared with C33G A42U G63A, C31U G44C A65C is higher in yeast fitness: 0.516 for the first, 0.594 for the second.

First: U32G G51A C55G
Second: C33G G38C C46A
The yeast fitness of the first is lower: no more than 0.5 for the first, 0.551 for the second.

Going from U32C C55U C62U to U32C G38C G68C, the yeast fitness falls from 0.653 to no more than 0.5.

First: C33A A57G
Second: C33A A57U
The yeast fitness of the first is higher: 0.781 for the first, 0.564 for the second.

First: U32C C60G
Second: C33G C34U A65U
The yeast fitness of the first is lower: 0.552 for the first, 0.629 for the second.

Compared with U32A C33U A42U C60A, U32G G48C A65C is lower in yeast fitness: 0.595 for the first, 0.574 for the second.

U32C U35C A40G and C31U U35C U53C cannot be ordered by yeast fitness: no more than 0.5 for the first, no more than 0.5 for the second.

Compared with U32G G56C, C31U U54C is higher in yeast fitness: no more than 0.5 for the first, 0.82 for the second.

Compared with U32C G48C C49U, C33A A37U C62A A70C is lower in yeast fitness: 0.635 for the first, 0.605 for the second.

Going from U32C A42U to C33G G48A, the yeast fitness falls from 0.974 to 0.629.

First: U32C G67C
Second: U32A A37C G51C A57U
The yeast fitness of the first is higher: 0.9 for the first, no more than 0.5 for the second.

Compared with U32C G48A A70U, C33A C61A C62U C66U is lower in yeast fitness: 0.783 for the first, 0.562 for the second.

First: U32C A40U A43G
Second: U32C G51A A70U
The yeast fitness of the first is lower: 0.684 for the first, 0.868 for the second.

U32C A40U C55A G56C and U32C G38C G50A A70G cannot be ordered by yeast fitness: no more than 0.5 for the first, no more than 0.5 for the second.

First: U32C A40U A69C
Second: U32G A42G C46U G51A
The yeast fitness of the first is higher: 0.747 for the first, no more than 0.5 for the second.

First: U32C A43G A45G
Second: C33G C62U
The yeast fitness of the first is lower: 0.608 for the first, 0.758 for the second.

First: U32C A42G G63A
Second: U32G C61U C66U A69G
The yeast fitness of the first is higher: 0.556 for the first, no more than 0.5 for the second.

Going from C31U G52C U54A C66U to C31U G50A G67A, the yeast fitness rises from no more than 0.5 to 0.63.

First: C31U U32C C34A C55U
Second: U32C A70U
The yeast fitness of the first is lower: no more than 0.5 for the first, 0.935 for the second.

Compared with U32C A70C, U32G A42G C61U is lower in yeast fitness: 0.991 for the first, no more than 0.5 for the second.

Compared with U32C G58A, U32C C49A is lower in yeast fitness: 0.798 for the first, 0.692 for the second.

First: U32C C49G
Second: U32C A37G C55A A65U G68C
The yeast fitness of the first is higher: 1.02 for the first, 0.575 for the second.

First: U32C C34U
Second: C31U G39A G44A C61U
The yeast fitness of the first is higher: 0.788 for the first, no more than 0.5 for the second.

C31U G48C C55A C60G A69G and C33A A36C C46G C62G A69U cannot be ordered by yeast fitness: no more than 0.5 for the first, no more than 0.5 for the second.

Going from C31U G56A to C33A A45G A70U, the yeast fitness falls from 1.04 to 0.638.

First: U32G U35A G38C G51C C66U
Second: C31U G52C A65U
The yeast fitness of the first is higher: 0.579 for the first, no more than 0.5 for the second.

First: U32A A43G U64G
Second: C33G G51C G68A A69C
The yeast fitness of the first is lower: no more than 0.5 for the first, 0.607 for the second.

Compared with U32A A42U, U32C C34U G44C is lower in yeast fitness: 0.861 for the first, no more than 0.5 for the second.

Compared with C31U C60U U64C, C31U U59C is higher in yeast fitness: 0.695 for the first, 1.02 for the second.

First: C33G A45U G56C
Second: C33G A42G G52A C62U A70U
The yeast fitness of the first is higher: 0.637 for the first, no more than 0.5 for the second.

Compared with U32C A57G, U32C A43C C49U is lower in yeast fitness: 0.861 for the first, 0.648 for the second.

Compared with C31U G58C C61A A69U, C33G G41A A69C is lower in yeast fitness: 0.505 for the first, no more than 0.5 for the second.

Compared with C33G C62A G67C, U32C C55U A69C is higher in yeast fitness: no more than 0.5 for the first, 0.63 for the second.

First: U32A G39A G63A
Second: C33A C34G G50A
The yeast fitness of the first is lower: no more than 0.5 for the first, 0.517 for the second.

Compared with C33G A57G C61G G63A A65G C66U, C33G C49A C55G G56C is higher in yeast fitness: no more than 0.5 for the first, 0.561 for the second.

Compared with U32A A40C G58C G63A, U32G C46U A69U is higher in yeast fitness: no more than 0.5 for the first, 0.602 for the second.

Compared with C31U G67U A69G, C33G A37U A40C A69U is lower in yeast fitness: 0.747 for the first, 0.543 for the second.

Compared with U32C A36G, U32C G52C is lower in yeast fitness: 0.861 for the first, 0.602 for the second.

Compared with U32G G50A, C31U U53G C61G A70U is lower in yeast fitness: 0.714 for the first, no more than 0.5 for the second.

C33G A57U G68A A69U and U32C A45U G52A A70U cannot be ordered by yeast fitness: no more than 0.5 for the first, no more than 0.5 for the second.

First: C31U U53C
Second: C31U U53A
The yeast fitness of the first is lower: 0.633 for the first, 0.656 for the second.

Compared with U32C G48A, U32C G48C is higher in yeast fitness: 0.76 for the first, 0.862 for the second.

First: C33G A45U C46U G56C
Second: U32C G41C U47C
The yeast fitness of the first is lower: no more than 0.5 for the first, 0.592 for the second.

Going from U32C U35C C49G to U32G U35A G38C C46G, the yeast fitness falls from 0.545 to no more than 0.5.

U32C A36U C61G and U32C A36U C61U cannot be ordered by yeast fitness: no more than 0.5 for the first, no more than 0.5 for the second.

First: C33A A36C A43U C46G C62G A69U
Second: C33G A40U A70G
The yeast fitness of the first is lower: no more than 0.5 for the first, 0.545 for the second.

Compared with U32G G67C, C33A U35G C49U A65U is lower in yeast fitness: 0.59 for the first, no more than 0.5 for the second.

First: U32G C46A C66U
Second: U32A C33G
The yeast fitness of the first is lower: 0.538 for the first, 0.706 for the second.

Compared with C33A G38C C46A G58C, C33A C34G G50A A70U is lower in yeast fitness: 0.698 for the first, no more than 0.5 for the second.

First: U32C C66A
Second: U32C A37C
The yeast fitness of the first is lower: 0.702 for the first, 0.771 for the second.

Compared with U32C A37U, C31U G50A is higher in yeast fitness: 0.729 for the first, 0.904 for the second.

U32A C34A U53C U64A and C33G C60A C66G cannot be ordered by yeast fitness: no more than 0.5 for the first, no more than 0.5 for the second.

Going from C33G C34G C46G to U32C G58A C62U A69C, the yeast fitness rises from no more than 0.5 to 0.716.

Compared with U32C A40G C62G G68A A69C, C33A A42C A45C U47G is higher in yeast fitness: no more than 0.5 for the first, 0.515 for the second.

Compared with U32C C46A, C31U G50A A70U is lower in yeast fitness: 0.88 for the first, 0.677 for the second.

Going from U32A A45U to U32A A36C A70G, the yeast fitness falls from 0.789 to no more than 0.5.

Compared with C31U C60G A70G, C31U G56A G63C is lower in yeast fitness: 0.675 for the first, no more than 0.5 for the second.

For C33G C61G, the yeast fitness was 0.815.
